Source: ChEMBL document CHEMBL1140339, “Spiro and dispiro-1,2,4-trioxolanes as antimalarial peroxides: charting a workable structure-activity relationship using simple prototypes” (J Med Chem, 2005)

Legend:
[1] = tested on: Mus musculus; test: Antimalarial activity (10 mg/kg, subcutaneously) given 1 day post infection of mice (Mus musculus) with Plasmodium berghei is its ability to reduce parasitemia on day 3 post infection; format: functional
In short: (§1)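 P. berghei-infected MORO mice, groups of three, treated 1 day postinfection with a single dose (100 or 10 mg/kg, po or sc) dissolved or suspended in 3% ethanol/7% Tween-80. Activity is percent reduction in parasitemia on day 3 postinfection versus untreated controls. Survival time is compared with an untreated control group. Individual measurements generally differed by less than 10%.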

[2] = Bioavailability obtained after oral administration of 30 mg/kg (n=1); format: ADME, organism-based, Mus musculus; conditions: in vivo
In short: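 Conscious, free-moving rats (n = 3 per group) were jugular- and carotid-cannulated the day before dosing under isoflurane, then fasted overnight. The iv dose was a 5 min jugular infusion in aqueous 0.1 M Captisol (10, 20 or 30 mg/kg). The oral dose was given by gavage as a suspension in 0.5% CMC/0.4% polysorbate 80/0.5% benzyl alcohol/0.9% NaCl (30, 50 or 80 mg/kg). Carotid blood was sampled over 7 h and plasma was obtained by centrifugation.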

[3] = tested on: Mus musculus; test: Effective dose required to reduce the parasitemia in mice when compound administered with Tween-80 after 3 day postinfection; format: functional
[4] = tested on: Mus musculus; test: Effective dose required to reduce the parasitemia in mice when compound administered with SSV after 3 day postinfection; format: functional
[5] = organism: Mus musculus; test: Effective dose required to reduce the parasitemia in mice by suppressive test after 4 day postinfection; format: functional
In short: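 Peters 4-day suppressive test in P. berghei-infected mice with multiple daily oral doses. ED50/ED90 are given in (mg/kg)/day.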

[6] = tested on: Mus musculus; test: Survival of mice to 30-day postinfection with Plasmodium berghei upon 10 mg/kg peroral dose was determined; format: functional; conditions: route oral; in short: as §1
[7] = tested on: Mus musculus; test: Survival of mice to 30-day postinfection with Plasmodium berghei upon 10 mg/kg upon subcutaneous dose was determined; format: functional; in short: as §1
[8] = Plasma clearance after intravenous administration of 10 mg/kg; conditions: rat
[9] = Volume distribution after intravenous administration of 10 mg/kg; conditions: rat, in vivo
[10] = Plasma half life period after intravenous administration ( 10 mg/kg ); conditions: rat
[11] = Plasma clearance after intravenous administration of 20 mg/kg; conditions: rat
[12] = Volume distribution after intravenous administration of 20 mg/kg; conditions: rat, in vivo, read-out: Vd
[13] = Plasma half life period after intravenous administration ( 20 mg/kg ); conditions: rat

clearance [11] [mL/min/kg] | Vd [12] [L/kg] | half-life [13] [h] | SMILES | Reduction [1] [%] | bioavailability [2] [%] | ED90 [3] | ED90 [4] | ED90 [5] | Survival [6] [days] | Survival [7] [days] | clearance [8] [mL/min/kg] | Vd [9] [L/kg] | half-life [10] [h]
– | – | – | c1ccc(C2CCC3(CC2)OOC2(O3)C3CC4CC(C3)CC2C4)cc1 (stereo not drawn) | 99.92 | 9.5 | 3.2 (mg/kg)/day | 5.7 (mg/kg)/day | 2.6 (mg/kg)/day | 12.6 | 17.1 | 33 | 5 | 1.62
72 | 3 | 0.433 | C[C@H]1[C@@H](O)O[C@@H]2O[C@@]3(C)CC[C@H]4[C@H](C)CC[C@@H]1[C@@]24OO3 [ARTENIMOL] | – | – | – | – | – | – | – | – | – | –
